Screening data from PubChem.
HSF1 inhib: HSF1 inhibitors in luciferase reporter cells, primary screen, cell-based, NIH3T3, luminescence. NIH3T3-HGL HSE-luciferase, MG132-induced, luminescence 8 h; active compounds read low. AID 2098, 2009. hit rate 0.77% among 300,000. activity change, negative = inhibition, % at 7.5 µM (by protocol);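 active means more than half of replicate wells show activity change below -50%, luminescence cut by over half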;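 further: luciferase reports HSF-1 transcriptional activity via heat shock element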
PERK inh: block of dimerizer-induced PERK translation repression, primary screen, PERK inhibitor project, CHO PERK-DD cells, SEAP luminescence, HTS | inhibition, % at 5.6 µM | Eukaryotic translation initiation factor 2-alpha kinase 3 (Homo sapiens), Q9NZJ5 | AID 1416, 2008 | hit rate 0.17% among 220,000 | CHO PERK-DD fusion, SEAP luminescence translation reporter;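 active means inhibition above the mean inhibition of all tested compounds plus 3 SD, set separately per screening campaign, cut at about 2.9% in these data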;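 further: PERK kinase domain activated by AP20187 dimerizer at 100 nM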
PolyA inh: polyadenylation inhibitors in yeast reporter cells, primary screen, luminescence, S. cerevisiae; S. cerevisiae SKY197-pL101 polyadenylation reporter, beta-gal luminescence; efflux-impaired pdr1/pdr3 knockout yeast; score 100 = 6 SD above DMSO; activity score, % at 12 µM; hit rate 0.02% among 300,000; AID 1875, 2009;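 active means lowest replicate activity score at least 50, where 100 means six control SD above control mean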;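 further: yeast exposed to compound for 9 h at 30 °C; higher score means more reporter readthrough which indicates perturbed polyadenylation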
STAT3 activator: IL-6 driven STAT3 reporter potentiators, primary screen, U3A cells, luciferase, luminescence, MLSCN library | IL-6 STAT3-luciferase reporter; 100% = signal with IL-6 EC80 alone | activation (% of control), % at 5.6 µM | hit rate 0.91% among 190,000 | AID 871, 2007;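 active means activation above the screen-wide mean of compound activation plus 3 SD, cut at about 130% in these data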
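system = STAT3-luciferase reporter U3A cells | reagent = IL-6 stimulus at 33 ng/mL final | timing = 1 h compound pre-exposure, 6 h IL-6 stimulation, 37 °C | measured by = luminescence | evaluation = % activation versus median of IL-6-stimulated wells | control set = IL-6-only wells as 100% reference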
Hsp70 act: Hsp70 transcriptional activators, primary screen, cell-based, HeLa, Hsp70 promoter luciferase, luminescence, 10 µM. HeLa Hsp70 promoter luciferase reporter; scaled: vehicle 0, proteasome-inhibitor control 100%. hit rate 0.04% among 200,000. activation, % at 10 µM. AID 1203, 2008;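 active means activation above the mean across all tested compounds plus 3 SD, cutoff set per campaign, cut at about 5.5% in these data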
AHR activator: AHR activators, primary screen, cell-based, luminescence, luciferase reporter, human | AHR-responsive luciferase reporter cells | activation, % at 5 µM | hit rate 2.5% among 320,000; in the data active means activation above about 47%
Target sequence (P35869 whole entry, looked up): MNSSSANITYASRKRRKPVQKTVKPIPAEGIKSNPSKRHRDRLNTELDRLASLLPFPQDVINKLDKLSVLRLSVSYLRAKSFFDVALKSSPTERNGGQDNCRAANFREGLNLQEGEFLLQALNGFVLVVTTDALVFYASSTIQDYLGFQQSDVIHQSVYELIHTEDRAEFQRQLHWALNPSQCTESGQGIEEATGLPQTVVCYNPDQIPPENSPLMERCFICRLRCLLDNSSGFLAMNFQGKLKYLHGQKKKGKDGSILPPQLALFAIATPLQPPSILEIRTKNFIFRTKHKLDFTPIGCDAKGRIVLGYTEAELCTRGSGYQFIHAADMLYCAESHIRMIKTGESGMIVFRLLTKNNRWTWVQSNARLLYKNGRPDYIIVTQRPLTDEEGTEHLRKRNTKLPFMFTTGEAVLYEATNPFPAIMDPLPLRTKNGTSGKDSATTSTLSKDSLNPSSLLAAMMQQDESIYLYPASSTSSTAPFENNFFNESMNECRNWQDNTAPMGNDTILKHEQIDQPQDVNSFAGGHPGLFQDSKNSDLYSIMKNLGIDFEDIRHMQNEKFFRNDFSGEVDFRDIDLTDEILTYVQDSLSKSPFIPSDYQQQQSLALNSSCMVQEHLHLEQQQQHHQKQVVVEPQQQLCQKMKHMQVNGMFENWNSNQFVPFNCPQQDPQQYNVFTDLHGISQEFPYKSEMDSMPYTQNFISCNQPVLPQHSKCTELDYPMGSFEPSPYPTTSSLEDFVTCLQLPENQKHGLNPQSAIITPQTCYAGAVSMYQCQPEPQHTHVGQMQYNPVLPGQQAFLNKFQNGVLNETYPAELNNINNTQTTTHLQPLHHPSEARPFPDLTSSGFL
Hits are given with their value; . = inactive; / = no result shown. This is a sample that favours compounds with a hit; in the whole collection about 3.6% have one here.

SMILES	HSF1 inhib	PERK inh	PolyA inh	STAT3 activator	Hsp70 act	AHR activator
CN(C)c1ccc(C(CNS(=O)(=O)c2ccc(F)c(F)c2)c2c[nH]c3ccccc23)cc1 (configuration not stated)	.	.	.	.	.	67.7
CC(C)(C)c1ccc(/C=N/Nc2ccc(C(=O)O)cc2)cc1	-86	.	.	.	.	.
Nc1nc(-c2ccc(Cl)cc2)nc(-c2ccc(Cl)cc2)n1	.	.	.	/	/	69.5
COc1ccc(NC(=S)Nc2cc(C)cc(C)n2)cc1OC	.	.	.	.	.	.
S=C(Nc1ccc(N2CCOCC2)cc1)Nc1ccc2snnc2c1	.	.	.	.	.	54.7
CCOc1[nH]n(-c2ccccc2)c(=O)c1C=NCc1ccncc1	.	.	.	.	.	.
Cc1cc(NC(=O)C2CCCCC2)n(-c2nc3ccccc3[nH]2)n1	.	.	.	.	.	.
O/C(=C\c1nc2ccccc2nc1/C=C(\O)c1ccccc1)c1ccccc1	.	.	.	145.4	.	70.5
CCOC(=S)SCC(=O)Nc1ncc(C)s1	.	.	.	/	/	.
CCN(C(=O)/C=C/c1ccc2c(c1)OCO2)c1ccccc1	.	.	.	.	.	70
CCOC(=O)Cc1csc(NC(=O)c2ccc3ncsc3c2)n1	.	/	.	/	/	.
CCOc1cccc(/C=N/NC(=O)c2cc(C3CC3)[nH]n2)c1O	.	/	.	/	/	53
Nc1nc2n(c1C(=O)c1ccccc1)CCC2	-70	.	.	.	.	.
O=C(NC(=S)NCCc1ccccc1)c1ccccc1	.	.	.	.	.	69
CCC(=O)Nc1c(C(=O)Nc2cccc(OC)c2)oc2ccccc12	.	.	.	.	.	63.1
Cn1ncc(Br)c1C(=O)Nc1ccc(Br)cn1	.	.	.	.	.	174.8
COC(=O)c1ccccc1NC1=C/C(=N\S(=O)(=O)c2ccc(C(=O)O)cc2)c2ccccc2C1=O	.	/	.	/	/	62
CCOc1ccccc1NC(=O)NNC(=O)c1ccc2ccccc2c1	.	/	.	/	/	49.1
Cc1cc(NC(=O)COC(=O)C(C)Oc2ccc(Cl)cc2Cl)no1 (configuration not stated)	.	/	.	/	/	.
CNC(=O)NNC(=O)c1csc(Cc2c(Cl)sc3ccc(Cl)cc23)n1	.	.	.	/	/	47.1
CCCCn1c(SCC(=O)NCc2ccco2)nc2c(sc3ccccc32)c1=O	-65	.	.	.	.	.
Cc1nnc(SCC(=O)NC2CCCCCC2)n1C(C)C	.	/	.	/	/	.
Cc1cccc(-c2nnc(NC(=O)c3cccs3)s2)c1	-80	.	.	.	.	48
O=C(Nc1nc2c(F)cc(F)cc2s1)C1CC1	.	/	.	/	/	55
O=C(Cc1ccc(F)cc1)Nc1nnc(SCC(=O)NC2CCCC2)s1	.	.	.	.	.	.
SMILES	HSF1 inhib	PERK inh	PolyA inh	STAT3 activator	Hsp70 act	AHR activator
N#C/C(=C\c1c[nH]c2ccccc12)C(=O)NC1CC1	.	/	.	/	/	.
CN1CCN(CC(=O)n2c3c(c4ccccc42)CCCC3)CC1	-63.9	.	.	.	.	.
NC(=O)c1ccc(Cn2c(C(=O)c3ccc(Cl)cc3)c3ccccc3[n+]2[O-])cc1	/	/	/	/	/	.
COc1ccccc1NC(=O)CC(=O)c1ccccc1	.	/	.	/	/	.
Cc1nn(-c2ccc3ccccc3c2)c(=O)c2ccccc12	.	.	.	.	.	.
COc1cccc(CNC(=O)C2CCC(=O)N(CC3CCCCC3)C2)c1OC (configuration not stated)	.	/	.	/	/	/
N#C/C(=C\c1ccc([N+](=O)[O-])o1)c1nc2ccccc2[nH]1	.	.	711	.	.	55
O=C(O)CCNS(=O)(=O)c1ccc2c(c1)OCCCO2	.	.	.	.	.	.
O=C(C1CCCN(S(=O)(=O)c2ccc(F)cc2)C1)N1CCCCC1 (configuration not stated)	.	/	.	/	/	.
CCOC(=O)c1c(C)[nH]c(C(=O)COC(=O)C2=NNC(=O)CC2)c1C	-78	.	.	.	.	.
Cc1cccc(N=C2NC(=O)/C(=C3/C(=O)N(C)c4ccccc43)S2)c1C	.	.	.	.	.	68.2
N#C/C(=C\c1ccc(-c2ccc(C(=O)O)cc2)o1)C(=O)Nc1ccc(F)cc1	.	/	.	/	/	77
CSc1nnc(NC(=O)c2nc(S(=O)(=O)Cc3ccccc3F)ncc2Cl)s1	.	/	.	/	/	.
COc1ccccc1CCNC(=O)c1cc(-c2ccccn2)nc2ccc(Br)cc12	.	.	.	.	.	.
O=S(=O)(NCCCSc1ccccc1)c1ccccc1F	.	/	.	/	/	.
COc1ccc(CCNC(=O)c2ccc3c(c2)OCCO3)cc1	.	.	.	.	.	.
CCOc1ccc(CC(=O)N2CCC3(CC2)NCCc2[nH]cnc23)cc1	-62	/	.	/	/	.
O=C(/C=C/c1ccco1)NC(=S)Nc1ccccc1N1CCOCC1	.	.	.	.	.	.
O=C1C=C(/C=C/c2ccccc2)C[C@@H](c2ccc3c(c2)OCO3)C1	/	/	/	/	/	.
CCn1c(CNc2ccc(Cl)cc2)nnc1SCc1ccccc1	.	.	.	.	.	.
O=S(=O)(Nc1ccc(N2CCOCC2)cc1)c1c(F)cc(F)cc1Br	.	/	.	/	/	.
COc1cccc(C(=O)N=c2sc3cc(S(C)(=O)=O)ccc3n2C)c1	.	.	.	.	.	.
COc1ccc(/C(C)=N/NC(=O)CNC(=O)/C=C\c2ccccc2)c(OC)c1	-65.9	/	.	/	/	.
CC(=O)Nc1nc2c(F)cccc2s1	.	.	.	.	.	.
COc1ccc(CCNC(=O)CN2CCN(Cc3ccccc3F)C2=O)cc1OC	-74.0	.	.	/	/	.
SMILES	HSF1 inhib	PERK inh	PolyA inh	STAT3 activator	Hsp70 act	AHR activator
Cc1ccc(Nc2nc(N)nc(CCl)n2)cc1	.	.	.	/	/	.
Cc1cc2cc(C)c(NCCNC(=O)c3cccc(F)c3)nc2cc1C	.	.	.	.	.	56.1
Cn1nccc1NC(=O)Nc1ccc(Cl)cc1	.	.	.	/	/	.
COc1cc2c(cc1NC(=S)Nc1cccc3ccccc13)oc1ccccc12	.	.	.	.	.	72
COCC1CCCCN1C(=O)c1cc(COc2ccc3ncccc3c2)on1 (configuration not stated)	-72	/	.	/	/	.
CCOC(=O)c1ccccc1NC(=O)c1c(O)c2ccccc2n(CC)c1=O	/	.	/	.	.	.
